According to ChEMBL document CHEMBL5579848, “Isothiocyanate-Corticosteroid Conjugates against asthma: Unity makes strength” (Eur J Med Chem, 2024):
Values after ≈ are worked out from the molar mass of the structure shown. Active and inactive are the calls of the source. The calls are words filed in the database; no cut-off is given here.

Experiments:
RBL-2H3 [1] = experiment: Inhibition of mast cell degranulation in DNP-HSA antigen sensitized rat RBL-2H3 cells assessed as reduction in beta-hexoaminosidase release at 100 uM preincubated for 5 mins followed by DNP addition and measured after 1 hr by multiplate reader; assay type: functional, cell-based; settings: time 65.0 min
Summary of the method: (§1)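 RBL-2H3 cells (72×10^3/well) were sensitized overnight with anti-DNP IgE 0.50 µg/ml, then moved to phenol-free DMEM with 1 mg/ml BSA. Cells were preincubated 5 min at 37 °C with 0.1 % DMSO, cromolyn 1 mM or compound 100 μM, then challenged with DNP-HSA 10 ng/ml. After 1 h, supernatant was incubated 1 h with 1.4 mM p-nitrophenyl-N-acetyl-β-D-glucosaminide (citrate pH 4.2), stopped with Trizma pH 9.4, and read at 405 nm.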

Mus musculus [2] = experiment: Anti-asthmatic activity in OVA-induced female BALB/c mouse model assessed as reduction in IgE level in plasma at 3.512 x 10^-6M, ip for 30 min before every ovalbumin challenge on day 0 and 7 and measured after 21 days by ELISA; assay type: functional, organism-based; settings: dose 3.512 10^-6M, time 21.0 day
Summary of the method: (§2)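 Female BALB/c mice (20 g, 8 weeks) sensitized s.c. with 100 μg ovalbumin adsorbed to 13.3 mg aluminum hydroxide gel (0.4 ml) on days 0 and 7; saline controls. Test agent (1–2 mg/kg, or equimolar 3,51 × 10^-6 mol) or vehicle given ip 30 min before each OVA dose. Killed day 21 by enflurane overdose; lungs, bronchi, blood collected.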

Mus musculus [3] = experiment: Anti-asthmatic activity in OVA-induced female BALB/c mouse model assessed as inhibition of bronchial hyperreactivity at 3.512 x 10^-6M, ip for 30 min before every ovalbumin challenge on day 0 and 7 and measured after 21 days by isometric force transducer analysis; assay type: functional, organism-based; settings: dose 3.512 10^-6M, time 21.0 day; summary of the method: as §2
Mus musculus [4] = experiment: Anti-asthmatic activity in OVA-induced female BALB/c mouse model assessed as reduction in pulmonary IL-13 level at 3.512 x 10^-6M, ip for 30 min before every ovalbumin challenge on day 0 and 7 and measured after 21 days by ELISA; assay type: functional, organism-based; settings: dose 3.512 10^-6M, time 21.0 day; summary of the method: as §2
Mus musculus [5] = experiment: Anti-asthmatic activity in OVA-induced female BALB/c mouse model assessed as reduction in lung damage at 3.512 x 10^-6M, ip for 30 min before every ovalbumin challenge on day 0 and 7 and measured after 21 days by H and E staining based microscopic analysis; assay type: functional, organism-based; settings: dose 3.512 10^-6M, time 21.0 day; summary of the method: as §2
[6] = Solubility of compound in PBS at pH 7.4 at 5 mg incubated at 25 degreeC for 6 hrs by UHPLC analysis; assay type: physicochemical
Summary of the method: (§3)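 Solid compound (5 mg) was shaken in 1 mL water, PBS (pH 7.4, 50 mM) or pepsin-free SGF (pH 1.2) for 6 h at 25 °C. Suspensions were filtered (0.45 μm) and the filtrate quantified by UHPLC, reported in mg/L; triplicate, mean values.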

[7] = Solubility of compound in water at 5 mg incubated at 25 degreeC for 6 hrs by UHPLC analysis; assay type: physicochemical; summary of the method: as §3
[8] = Induction of H2S release in PBS at pH 7.4 at 100 uM pretreated with L-Cys for 10 mins followed by compound addition and measured after 30 mins by free radical analyzer; assay type: physicochemical; settings: buffer, pH 7.4, 0.5 h
Summary of the method: (§4)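 An H2S-selective mini-electrode was equilibrated in PBS pH 7.4, and compound was added to 100 μM final (1 % DMSO). Amperometric current was recorded for 30 min, with or without L-cysteine 4 mM added 10 min before. Current was converted to H2S using NaHS calibration (1–10 µM, pH 4.0); mean ± SEM.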

[9] = Half life in PBS at pH 7.4 at 100 uM incubated at 37 degreeC up to 24 hrs by UPHLC analysis; assay type: ADME
Summary of the method: (§5)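 A 10 mM DMSO stock was diluted to 100 μM in PBS (pH 7.4, 50 mM) or pepsin-free SGF (pH 1.2) and held at 37 ± 0.5 °C for 24 h. Timed aliquots were quantified by reverse-phase UHPLC-DAD against calibration curves (1.56–100 ppm), tracking the parent compound plus aminoacetate and corticosteroid metabolites. Pseudo-first-order t1/2 was calculated; n = 3.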

RBL-2H3 [10] = experiment: Cytotoxicity against rat RBL-2H3 cells assessed as reduction cell viability at 100 uM after 24 hrs by WST assay; assay type: toxicity, cell-based; settings: rbl-2h3, 24 h
Summary of the method: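 RBL-2H3 cells were grown in MEM with 10 % FBS, 10^4 cells/well, and attached for 24 h. They were then exposed 24 h to 100 μM compound (final) or 0.1 % DMSO. WST-1 (1:10) was added for 60 min at 37 °C and absorbance read at 450 nm. Viability is expressed as % of vehicle; mean ± SEM.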

Albumin [11] = target: T1, Albumin (Bos taurus, UniProt P02769); experiment: Stability in 3% bovine serum albumin assessed as parent compound remaining at 200 uM incubated at 37 degreeC for 10 mins by UHPLC analysis; assay type: ADME; settings: cattle, 3% bovine serum albumin solution, read-out: Stability
Summary of the method: (§6)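 A 10 mM DMSO stock was diluted to 200 μM in 3 % BSA in PBS and incubated at 37 ± 0.5 °C for up to 4 h. Timed samples were deproteinized with an equal volume of acetonitrile/0.1 % TFA, centrifuged, filtered and quantified by UHPLC. Results are given as pseudo-first-order t1/2 or % parent remaining at 10 min; n ≥ 3.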

[12] = Induction of H2S release in PBS at pH 7.4 at 100 uM measured after 30 mins by free radical analyzer; assay type: physicochemical; settings: buffer, pH 7.4, 0.5 h; summary of the method: as §4
[13] = Solubility of compound in simulated gastric fluid at pH 1.2 in absence of pepsin at 5 mg incubated at 25 degreeC for 6 hrs by UHPLC analysis; assay type: ADME; settings: simulated gastric fluid without pepsin; summary of the method: as §3
[14] = Half life in simulated gastric fluid at pH 1.2 in absence of pepsin at 100 uM incubated at 37 degreeC up to 24 hrs by UPHLC analysis; assay type: ADME; settings: simulated gastric fluid without pepsin; summary of the method: as §5
RBL-2H3 [15] = experiment: Inhibition of mast cell degranulation in DNP-HSA antigen sensitized rat RBL-2H3 cells assessed as reduction in beta-hexoaminosidase release at 1 mM preincubated for 5 mins followed by DNP addition and measured after 1 hr by multiplate reader relative to control; assay type: functional; settings: RBL-2H3, 1.083 h, time 65 min; summary of the method: as §1
Albumin [16] = target: T1, Albumin; experiment: Half life in 3% bovine serum albumin at 200 uM incubated up to 4 hrs by UHPLC analysis; assay type: ADME; settings: cattle, 3% bovine serum albumin solution; summary of the method: as §6

T1 sequence (P02769 whole entry): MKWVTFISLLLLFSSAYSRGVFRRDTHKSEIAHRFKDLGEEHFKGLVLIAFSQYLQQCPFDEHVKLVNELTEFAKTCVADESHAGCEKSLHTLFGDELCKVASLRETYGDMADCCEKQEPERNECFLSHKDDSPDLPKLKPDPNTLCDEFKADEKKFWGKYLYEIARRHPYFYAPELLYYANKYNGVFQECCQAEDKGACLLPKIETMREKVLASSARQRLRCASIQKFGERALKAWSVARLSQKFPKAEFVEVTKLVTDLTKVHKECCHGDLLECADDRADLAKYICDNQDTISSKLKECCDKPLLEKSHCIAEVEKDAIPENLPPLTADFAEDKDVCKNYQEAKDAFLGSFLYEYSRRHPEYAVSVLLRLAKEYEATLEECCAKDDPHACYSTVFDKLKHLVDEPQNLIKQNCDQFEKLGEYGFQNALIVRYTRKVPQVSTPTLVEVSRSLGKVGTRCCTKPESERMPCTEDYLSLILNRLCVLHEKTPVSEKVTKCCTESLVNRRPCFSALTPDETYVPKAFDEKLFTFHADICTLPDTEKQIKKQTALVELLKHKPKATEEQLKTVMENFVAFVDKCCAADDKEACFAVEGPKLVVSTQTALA

solubility at 6 h [6] [µg/mL]	solubility at 6 h [7] [µg/mL]	Activity [8]	half-life at 100 µM [9] [h]	Activity [12]	solubility at 6 h [13] [µg/mL]	half-life at 100 µM [14] [h]	Compound	inhibition (RBL-2H3 [1])	Activity (RBL-2H3 [10])	further results
							C[C@]12C=CC(=O)C=C1CC[C@@H]1[C@@H]2C(=O)C[C@@]2(C)[C@H]1CC[C@]2(O)C(=O)COC(=O)CN	Active		
							C[C@]12C=CC(=O)C=C1CC[C@@H]1[C@@H]2[C@@H](O)C[C@@]2(C)[C@H]1C[C@H]1O[C@@H](C3CCCCC3)O[C@]12C(=O)COC(=O)CN	Active		Activity (Mus musculus [2]): Active; Activity (Mus musculus [3]): inactive; Activity (Mus musculus [4]): inactive; Activity (Mus musculus [5]): inactive
15.9 (≈ 34.8 µM)	5.26 (≈ 11.5 µM)	~ 2 uM	0.2	~ 2 uM	16.1 (≈ 35.2 µM)	18	C[C@]12C=CC(=O)C=C1CC[C@@H]1[C@@H]2C(=O)C[C@@]2(C)[C@H]1CC[C@]2(O)C(=O)COC(=O)CN=C=S	Active	Non-Toxic	remaining at 10 min, 200 µM (Albumin [11]): 19%
							O=C(O)c1cc(=O)c2c(OCC(O)COc3cccc4oc(C(=O)O)cc(=O)c34)cccc2o1 [CROMOLYN]			inhibition at 1000 µM (RBL-2H3 [15]): ~25%
0.12 (≈ 0.208 µM)	< 0.1	Active	> 24	Active	0.16 (≈ 0.278 µM)	> 24	CCCCC(=O)O[C@]1(C(=O)COC(=O)CN=C=S)[C@@H](C)C[C@H]2[C@@H]3CCC4=CC(=O)C=C[C@]4(C)[C@@]3(F)[C@@H](O)C[C@@]21C		Toxic	half-life at 200 µM (Albumin [16]): 1 h
